Assay results reported in ChEMBL document CHEMBL1154686, “Pyrazoline bearing benzimidazoles: search for anticancer agent” (2010).

Experiments:
Format in all cases: functional
[1] = test system: PC-3; assay: Growth inhibition of human PC3 cells after 48 hrs by SRB assay; conditions: PC-3, 48 h
Outline: (§1)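 NCI-60 panel protocol with adherent lines. Cells were seeded at 5,000–40,000 cells/well, depending on doubling time, and pre-incubated 24 h at 37 °C, 5% CO₂. Time-zero plates were TCA-fixed at drug addition. Drugs were dissolved in DMSO and exposed for 48 h. Cells were fixed with cold TCA (final 10%) for 60 min at 4 °C, stained with 0.4% SRB in 1% acetic acid for 10 min, solubilized with 10 mM trizma base, and read at A515.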

[2] = test system: DU-145; assay: Growth inhibition of human DU145 cells after 48 hrs by SRB assay; conditions: DU-145, 48 h; outline: as §1
[3] = test system: EKVX; assay: Growth inhibition of human EKVX cells after 48 hrs by SRB assay; outline: as §1
[4] = test system: NCI-H23; assay: Growth inhibition of human NCI-H23 cells after 48 hrs by SRB assay; conditions: NCI-H23, 48 h; outline: as §1
[5] = test system: CCRF-CEM; assay: Growth inhibition of human CCRF-CEM cells after 48 hrs by SRB assay
Outline: (§2)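 Suspension leukemia lines were run in the NCI-60 SRB format. Cells were plated at 5,000–40,000 cells/well and pre-incubated 24 h at 37 °C, 5% CO₂, with time-zero plates fixed at drug addition. Drug exposure in DMSO-derived dilutions lasted 48 h. Settled cells were fixed with 80% TCA (final 16%), stained with 0.4% SRB, solubilized in 10 mM trizma base, and read at 515 nm. Percent growth was taken relative to the time-zero and control readings.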

[6] = test system: A498; assay: Growth inhibition of human A498 cells after 48 hrs by SRB assay; conditions: A498, 48 h; outline: as §1
[7] = test system: NCI-H460; assay: Growth inhibition of human NCI-H460 cells after 48 hrs by SRB assay; conditions: NCI-H460, 48 h; outline: as §1
[8] = test system: SN12C; assay: Growth inhibition of human SN12C cells after 48 hrs by SRB assay; outline: as §1
[9] = test system: OVCAR-5; assay: Growth inhibition of human OVCAR5 cells after 48 hrs by SRB assay; conditions: OVCAR-5, 48 h; outline: as §1
[10] = test system: T47D; assay: Growth inhibition of human T47D cells after 48 hrs by SRB assay
Outline: (§3)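 NCI 60-cell panel, five-dose format: cells plated at 5,000–40,000/well by doubling time, preincubated 24 h at 37 °C, 5% CO2; time-zero plates TCA-fixed. Compound dissolved in DMSO, five concentrations (0.01, 0.1, 1, 10, 100 µM) plus control, 48 h. Cells fixed with cold TCA, stained with 0.4% SRB in 1% acetic acid, bound dye solubilized in 10 mM trizma base, absorbance at 515 nm. GI50 taken from [(Ti–Tz)/(C–Tz)]×100 = 50.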

[11] = test system: OVCAR-3; assay: Growth inhibition of human OVCAR-3 cells after 48 hrs by SRB assay; conditions: OVCAR-3, 48 h; outline: as §1
[12] = test system: BT-549; assay: Growth inhibition of human BT549 cells after 48 hrs by SRB assay; conditions: BT-549, 48 h; outline: as §1
[13] = test system: SK-MEL-5; assay: Growth inhibition of human SK-MEL-5 cells after 48 hrs by SRB assay; conditions: SK-MEL-5, 48 h; outline: as §1
[14] = test system: HL-60(TB); assay: Growth inhibition of human HL-60(TB) cells after 48 hrs by SRB assay; conditions: HL-60, 48 h
Outline: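 NCI-60 protocol: cells seeded at 5,000–40,000/well by doubling time and preincubated 24 h at 37 °C, 5% CO2. Drug, dissolved in DMSO, was added at one dose (10^-5 M) or five 10-fold dilutions, then incubated 48 h. Suspension cells were fixed with 80% TCA (final 16%) and stained with 0.4% SRB, read at 515 nm. GI50 was derived from percentage growth versus time-zero and control.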

[15] = test system: Malme-3M; assay: Growth inhibition of human MALME-3M cells after 48 hrs by SRB assay; outline: as §1
[16] = test system: SNB-19; assay: Growth inhibition of human SNB19 cells after 48 hrs by SRB assay; conditions: SNB-19, 48 h; outline: as §1
[17] = test system: COLO 205; assay: Growth inhibition of human COLO205 cells after 48 hrs by SRB assay; conditions: COLO 205, 48 h; outline: as §1
[18] = test system: RPMI-8226; assay: Growth inhibition of human RPMI8226 cells after 48 hrs by SRB assay; conditions: RPMI-8226, 48 h; outline: as §2
[19] = test system: MDA-MB-435; assay: Growth inhibition of human MDA-MB-435 cells after 48 hrs by SRB assay; conditions: MDA-MB-435, 48 h; outline: as §1
[20] = test system: HT-29; assay: Growth inhibition of human HT-29 cells after 48 hrs by SRB assay; conditions: HT-29, 48 h; outline: as §1
[21] = test system: CAKI-1; assay: Growth inhibition of human Caki1 cells after 48 hrs by SRB assay; conditions: CAKI-1, 48 h; outline: as §1
[22] = test system: U-251; assay: Growth inhibition of human U251 cells after 48 hrs by SRB assay; conditions: U-251, 48 h; outline: as §3
[23] = test system: RXF 393; assay: Growth inhibition of human […] cells after 48 hrs by SRB assay; conditions: RXF 393, 48 h; outline: as §1
[24] = test system: UACC-62; assay: Growth inhibition of human UACC62 cells after 48 hrs by SRB assay; conditions: UACC-62, 48 h; outline: as §3
[25] = test system: SNB-75; assay: Growth inhibition of human SNB75 cells after 48 hrs by SRB assay; conditions: SNB-75, 48 h; outline: as §1
[26] = read-out: LC50 (the source's name)

COc1ccc(C2CC(c3nc4ccccc4[nH]3)=NN2c2ccccc2)cc1OC (stereo not given)
GI50 [1]: 6.27 µM | TGI [1]: 49 µM | CC50 [1, 26]: > 100 µM | GI50 [2]: 33.1 µM | TGI [2]: > 100 µM | CC50 [2, 26]: > 100 µM | GI50 [3]: 9.83 µM | TGI [3]: > 100 µM | CC50 [3, 26]: > 100 µM | GI50 [4]: 16 µM | TGI [4]: > 100 µM | CC50 [4, 26]: > 100 µM | GI50 [5]: 2.23 µM | TGI [5]: 6.82 µM | CC50 [5, 26]: 88.7 µM | GI50 [6]: 5.14 µM | TGI [6]: 58.1 µM | CC50 [6, 26]: > 100 µM | GI50 [7]: 13.6 µM | TGI [7]: 40 µM | CC50 [7, 26]: > 100 µM | GI50 [8]: 17.3 µM | TGI [8]: > 100 µM | CC50 [8, 26]: > 100 µM | GI50 [9]: 26.7 µM | TGI [9]: > 100 µM | CC50 [9, 26]: > 100 µM | GI50 [10]: 3.09 µM | TGI [10]: 51.1 µM | CC50 [10, 26]: > 100 µM | GI50 [11]: 4.17 µM | TGI [11]: 18.9 µM | CC50 [11, 26]: 62.2 µM | GI50 [12]: 10.3 µM | TGI [12]: 69 µM | CC50 [12, 26]: > 100 µM | GI50 [13]: 2.62 µM | TGI [13]: 15.1 µM | CC50 [13, 26]: 67.6 µM | GI50 [14]: > 100 µM | TGI [14]: > 100 µM | CC50 [14, 26]: > 100 µM | GI50 [15]: 7.47 µM | TGI [15]: 92.7 µM | CC50 [15, 26]: > 100 µM | GI50 [16]: 26.6 µM | TGI [16]: > 100 µM | CC50 [16, 26]: > 100 µM | GI50 [17]: 9.88 µM | TGI [17]: 33.2 µM | CC50 [17, 26]: > 100 µM | GI50 [18]: 2.76 µM | TGI [18]: 10.3 µM | CC50 [18, 26]: 76.6 µM | GI50 [19]: 4.15 µM | TGI [19]: > 100 µM | CC50 [19, 26]: > 100 µM | GI50 [20]: 9.91 µM | TGI [20]: 24.7 µM | CC50 [20, 26]: 61.4 µM | GI50 [21]: 3.6 µM | TGI [21]: 24.7 µM | CC50 [21, 26]: > 100 µM | GI50 [22]: 7.67 µM | TGI [22]: 80.2 µM | CC50 [22, 26]: > 100 µM | GI50 [23]: 13.4 µM | TGI [23]: 36.1 µM | CC50 [23, 26]: 97 µM | GI50 [24]: 2.59 µM | TGI [24]: > 100 µM | CC50 [24, 26]: > 100 µM | GI50 [25]: 11 µM | TGI [25]: 47.4 µM | CC50 [25, 26]: > 100 µM
